Results published in ChEMBL document CHEMBL4257459, “Synergistic antifungal effect of cyclized chalcone derivatives and fluconazole against Candida albicans” (2017).
≈ marks a conversion by molar mass, not a printed value.

What was measured:
[1] = tested on: Candida albicans; assay: Antifungal activity against fluconazole resistant Candida albicans 167-2 by CLSI protocol based broth microdilution method; type: functional
Procedure, shortened: (§1)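 Broth microdilution per CLSI M27-A3 against clinical C. albicans isolates. Strains sub-cultured at least twice on Tryptone Soya Agar, 37 °C, 48 h. Compounds dissolved in DMSO at 2000 μg mL–1 stock. Fluconazole positive control, plus culture, media and vehicle controls. Run in duplicate; MIC in μg mL–1.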

[2] = tested on: Candida albicans; assay: Antifungal activity against fluconazole resistant Candida albicans A171 by CLSI protocol based broth microdilution method; type: functional; procedure, shortened: as §1
[3] = tested on: Candida albicans; assay: Antifungal activity against fluconazole resistant Candida albicans 167-1 by CLSI protocol based broth microdilution method; type: functional; procedure, shortened: as §1
[4] = tested on: Candida albicans; assay: Antifungal activity against fluconazole susceptible Candida albicans 002B1 by CLSI protocol based broth microdilution method; type: functional
Procedure, shortened: (§2)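 Clinical isolates and control strain subcultured at least twice on TSA, 37 °C, 48 h. MICs by CLSI M27-A3 broth microdilution; compounds dissolved in DMSO to 2000 μg mL–1 stock. Fluconazole positive control, culture, media and DMSO vehicle controls in each run. Duplicate experiments; MIC in μg mL–1.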

[5] = tested on: Candida albicans; assay: Antifungal activity against fluconazole susceptible Candida albicans 003gr by CLSI protocol based broth microdilution method; type: functional; procedure, shortened: as §2
[6] = tested on: Candida albicans; assay: Antifungal activity against fluconazole susceptible Candida albicans 004gr by CLSI protocol based broth microdilution method; type: functional; procedure, shortened: as §2
[7] = tested on: Candida albicans; assay: Antifungal activity against fluconazole susceptible Candida albicans 004B1 by CLSI protocol based broth microdilution method; type: functional; procedure, shortened: as §2
[8] = tested on: Candida albicans; assay: Antifungal activity against fluconazole susceptible Candida albicans 0079gr by CLSI protocol based broth microdilution method; type: functional; procedure, shortened: as §2
[9] = tested on: Candida albicans; assay: Antifungal activity against fluconazole susceptible Candida albicans 0072gr by CLSI protocol based broth microdilution method; type: functional; procedure, shortened: as §2
[10] = tested on: Candida albicans; assay: Antifungal activity against Candida albicans ATCC 90028 by CLSI protocol based broth microdilution method; type: functional; procedure, shortened: as §2
[11] = tested on: Candida albicans; assay: Antifungal activity against fluconazole resistant Candida albicans A171 in presence of fluconazole by CLSI protocol based broth microdilution method; type: functional
Procedure, shortened: (§3)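 Checkerboard-style combination with fluconazole at a 1 : 1 ratio, over concentrations 2–4 fold below each agent's MIC alone, by CLSI broth microdilution. Fractional inhibitory concentration index calculated and interpreted as synergy (<0.5), additive (0.5–1), indifferent or antagonistic.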

[12] = tested on: Candida albicans; assay: Antifungal activity against fluconazole resistant Candida albicans 167-1 in presence of fluconazole by CLSI protocol based broth microdilution method; type: functional; procedure, shortened: as §3
[13] = tested on: Candida albicans; assay: Antifungal activity against fluconazole resistant Candida albicans 167-2 in presence of fluconazole by CLSI protocol based broth microdilution method; type: functional; procedure, shortened: as §3
[14] = tested on: Candida albicans; assay: Antifungal activity against fluconazole susceptible Candida albicans 002B1 in presence of fluconazole by CLSI protocol based broth microdilution method; type: functional
[15] = tested on: Candida albicans; assay: Antifungal activity against fluconazole susceptible Candida albicans 003gr in presence of fluconazole by CLSI protocol based broth microdilution method; type: functional
[16] = tested on: Candida albicans; assay: Antifungal activity against fluconazole susceptible Candida albicans 004gr in presence of fluconazole by CLSI protocol based broth microdilution method; type: functional
[17] = tested on: Candida albicans; assay: Antifungal activity against fluconazole susceptible Candida albicans 004B1 in presence of fluconazole by CLSI protocol based broth microdilution method; type: functional
[18] = tested on: Candida albicans; assay: Antifungal activity against fluconazole susceptible Candida albicans 0079gr in presence of fluconazole by CLSI protocol based broth microdilution method; type: functional
[19] = tested on: Candida albicans; assay: Antifungal activity against fluconazole susceptible Candida albicans 0072gr in presence of fluconazole by CLSI protocol based broth microdilution method; type: functional
[20] = tested on: Candida albicans; assay: Antifungal activity against Candida albicans ATCC 90028 in presence of fluconazole by CLSI protocol based broth microdilution method; type: functional
[21] = tested on: Candida albicans; assay: Inhibition of ABC efflux pumps in fluconazole resistant Candida albicans A171 assessed as reduction in energy-dependent rhodamine 6G efflux in presence of 0.1 M glucose after 25 mins by fluorescence assay relative to control
Procedure, shortened: (§4)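 Cells grown in TSB at 37 °C for 8 h, washed, resuspended in glucose-free PBS at 1 × 10^8 cells. De-energized 45 min with 5 mM deoxyglucose plus 5 mM dinitrophenol. […] Washed, sampled 5–25 min, then 0.1 M glucose added. Absorbance 527 nm, R6G from standard curve.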

[22] = tested on: Candida albicans; assay: Inhibition of ABC efflux pumps in fluconazole resistant Candida albicans 167-1 assessed as reduction in energy-dependent rhodamine 6G efflux in presence of 0.1 M glucose after 25 mins […] relative to control
[23] = tested on: Candida albicans; assay: Inhibition of ABC efflux pumps in fluconazole resistant Candida albicans 167-2 assessed as reduction in energy-dependent rhodamine 6G efflux in presence of 0.1 M glucose after 25 mins […] relative to control
[24] = tested on: Candida albicans; assay: Inhibition of ABC efflux pumps in fluconazole susceptible Candida albicans 002B1 assessed as reduction in energy-dependent rhodamine 6G efflux in presence of 0.1 M glucose after 25 mins […] relative to control
[25] = tested on: Candida albicans; assay: Inhibition of ABC efflux pumps in fluconazole susceptible Candida albicans 003gr assessed as reduction in energy-dependent rhodamine 6G efflux in presence of 0.1 M glucose after 25 mins […] relative to control
[26] = tested on: Candida albicans; assay: Inhibition of ABC efflux pumps in fluconazole susceptible Candida albicans 004gr assessed as reduction in energy-dependent rhodamine 6G efflux in presence of 0.1 M glucose after 25 mins by fluorescence assay relative to control; procedure, shortened: as §4
[27] = tested on: Candida albicans; assay: Inhibition of ABC efflux pumps in fluconazole susceptible Candida albicans 004B1 assessed as reduction in energy-dependent rhodamine 6G efflux in presence of 0.1 M glucose after 25 mins by fluorescence assay relative to control; procedure, shortened: as §4
[28] = tested on: Candida albicans; assay: Inhibition of ABC efflux pumps in fluconazole susceptible Candida albicans 0079gr assessed as reduction in energy-dependent rhodamine 6G efflux in presence of 0.1 M glucose after 25 mins by fluorescence assay relative to control; procedure, shortened: as §4
[29] = tested on: Candida albicans; assay: Inhibition of ABC efflux pumps in fluconazole susceptible Candida albicans 0072gr assessed as reduction in energy-dependent rhodamine 6G efflux in presence of 0.1 M glucose after 25 mins […] relative to control
[30] = tested on: Candida albicans; assay: Inhibition of ergosterol biosynthesis in fluconazole resistant Candida albicans A171 at 0.5 to 1 times MIC relative to control; type: functional
Procedure, shortened: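 Total sterols quantified by alcoholic KOH extraction in cells grown in 50 ml TSB with compounds at MIC and ½ MIC; untreated and 8 μg mL–1 fluconazole controls. Spectral scan; ergosterol content from A281.5 and A230 absorbances, dilution factor and pellet weight, correcting for 24(28) DHE.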

[31] = tested on: Candida albicans; assay: Inhibition of ergosterol biosynthesis in fluconazole susceptible Candida albicans ATCC 90028 at 0.5 to 1 times MIC relative to control; type: functional
Procedure, shortened: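 ATCC90028 grown in 50 ml TSB with MIC and ½ MIC of compound; untreated and 8 μg mL–1 fluconazole controls. Sterols extracted by alcoholic KOH method and spectrophotometrically scanned; ergosterol % calculated from A281.5 and A230 (E values 290 and 518) with dilution factor, per pellet weight.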

[32] = tested on: Candida albicans; assay: Down regulation of ERG11 gene expression in fluconazole resistant Candida albicans A171 at MIC after 2 hrs by qRT PCR analysis relative to control; type: functional
Procedure, shortened: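 Cells exposed 2 h to test agents at MIC. Total RNA isolated, cDNA synthesized, qPCR for ERG11 with ACT1 as endogenous control. Triplicate independent experiments, reported as mean ± standard deviation.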

[33] = tested on: Candida albicans; assay: Down regulation of ERG11 gene expression in fluconazole susceptible Candida albicans ATCC 90028 at MIC after 2 hrs by qRT PCR analysis relative to control; type: functional
Procedure, shortened: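 Cells exposed to compound at MIC for 2 h; total RNA isolated, cDNA synthesised, ERG11 measured by real-time qPCR with ACT1 as endogenous control. Triplicate independent experiments; mean ± standard deviation.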

Compound	MIC [1] [µg/mL]	MIC [2] [µg/mL]	MIC [3] [µg/mL]	MIC [4] [µg/mL]	MIC [5] [µg/mL]	MIC [6] [µg/mL]	MIC [7] [µg/mL]	MIC [8] [µg/mL]	MIC [9] [µg/mL]	MIC [10] [µg/mL]	fractional inhibitory concentration index (FICI) [11]	fractional inhibitory concentration index (FICI) [12]	fractional inhibitory concentration index (FICI) [13]	fractional inhibitory concentration index (FICI) [14]	fractional inhibitory concentration index (FICI) [15]	fractional inhibitory concentration index (FICI) [16]	fractional inhibitory concentration index (FICI) [17]	fractional inhibitory concentration index (FICI) [18]	fractional inhibitory concentration index (FICI) [19]	fractional inhibitory concentration index (FICI) [20]	also measured
c1ccc(C2=NOC(c3ccc(C4CC(c5ccccc5)=NO4)cc3)C2)cc1 (stereo unspecified)	8 to 16 (≈ 21.7 to 43.4 µM)	8 to 16 (≈ 21.7 to 43.4 µM)	8 to 16 (≈ 21.7 to 43.4 µM)	2 to 8 (≈ 5.43 to 21.7 µM)	2 to 8 (≈ 5.43 to 21.7 µM)	2 to 8 (≈ 5.43 to 21.7 µM)	2 to 8 (≈ 5.43 to 21.7 µM)	2 to 8 (≈ 5.43 to 21.7 µM)	2 to 8 (≈ 5.43 to 21.7 µM)	2 to 8 (≈ 5.43 to 21.7 µM)	0.532 - 1.02	0.532 - 1.02	0.532 - 1.02	0.37 - 0.75	0.37 - 0.75	0.37 - 0.75	0.37 - 0.75	0.37 - 0.75	0.37 - 0.75	0.37 - 0.75	inhibition [21]: < 20%; inhibition [22]: < 20%; inhibition [23]: < 20%; inhibition [24]: < 20%; inhibition [25]: < 20%; inhibition [26]: < 20%; inhibition [27]: < 20%; inhibition [28]: < 20%; inhibition [29]: < 20%; inhibition (INH) [30]: 49 - 94%; inhibition (INH) [31]: 66 - 99%; fold change (FC) [32]: 1.25 - 10; fold change (FC) [33]: 1.5 - 13
S=C1NC(c2ccccc2)=CC(c2ccc(C3C=C(c4ccccc4)NC(=S)N3)cc2)N1 (stereo unspecified)	2 (≈ 4.4 µM)	2 (≈ 4.4 µM)	2 (≈ 4.4 µM)	0.125 to 1 (≈ 0.275 to 2.2 µM)	0.125 to 1 (≈ 0.275 to 2.2 µM)	0.125 to 1 (≈ 0.275 to 2.2 µM)	0.125 to 1 (≈ 0.275 to 2.2 µM)	0.125 to 1 (≈ 0.275 to 2.2 µM)	0.125 to 1 (≈ 0.275 to 2.2 µM)	0.125 to 1 (≈ 0.275 to 2.2 µM)	0.25 - 0.251	0.25 - 0.251	0.25 - 0.251	0.13 - 0.31	0.13 - 0.31	0.13 - 0.31	0.13 - 0.31	0.127	0.13 - 0.31	0.13 - 0.31	inhibition [21]: 28%; inhibition [22]: 28%; inhibition [23]: 28%; inhibition [24]: 28%; inhibition [25]: 28%; inhibition [26]: 28%; inhibition [27]: 28%; inhibition [28]: 28%; inhibition [29]: 28%; inhibition (INH) [30]: 49 - 94%; inhibition (INH) [31]: 66 - 99%; fold change (FC) [32]: 1.25 - 10; fold change (FC) [33]: 1.5 - 13
